# Screening results deposited in PubChem BioAssay by several laboratories.
# Sampled rows, rich in hits. Any-hit rate of the full collection: about 9.3%.
# DAT uptake mod: modulates human dopamine transporter uptake under cocaine; B-score at 10 µM; LLC-PK1 hDAT cells, [14C]-dopamine uptake with cocaine IC80; actives deviate in either direction; 110,000 compounds, 1.3% hits; Q01959;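 active = Z score or B-score, a plate-position-corrected score, falls beyond the plate's 99.7% confidence bounds, in either direction; inactive = both scores lie inside the 99.7% bounds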;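 note: scored against the spread of the other compound wells on the same plate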
# PostGolgi yeast: growth inhibition of a yeast mutant, post-Golgi transport screen; post-Golgi transport phenotypic cell assay; inhibition, % at 10 µM; 98,000 compounds, 0.9% hits; AID 739;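 note: yeast cells grown in 1536-well plates; yeast grown about 18 h at 30C before absorbance read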
# PostGolgi ctrl: yeast control strain growth, post-Golgi counter-screen; efflux-deficient yeast background strain, growth absorbance A615, 16 h; AID 738; 98,000 compounds, 5% hits; inhibition, % at 10 µM
# Ecoli tolC: E. coli tolC mutant growth inhibition; E. coli BW25113 tolC mutant growth, OD615; growth inhibition, % at 10 µM (by protocol); 65,000 compounds, 2.2% hits; AID 573;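 active = growth inhibition at or above a cutoff equal to the mean over every tested compound plus 3 SD, cut at about 60% in these data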;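 note: growth measured after 20 h incubation at 37 °C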
#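 Test system: tolC-deleted E. coli BW25113; medium: LB with kanamycin 50 µg/mL; compound: single-point testing at 10 µM; incubation: 20 h compound exposure of bacteria at 37 °C; signal: OD at 615 nm; evaluation: growth inhibition in percent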
# Ecoli WT expand: E. coli BW25113 growth inhibition, expanded screen | OD600 absorbance | growth inhibition, % at 100 µM | 98,000 compounds, 0.15% hits | AID 710;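 active = growth inhibition above about 50% at one test dose, limit read from the data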;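 note: growth measured after 20 h incubation at 37 °C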
# D1 mod: allosterically modulates the human D1 dopamine receptor. HEK293 D1, CRE-luciferase, dopamine EC30 potentiation; actives deviate in either direction. B-score at 10 µM. 58,000 compounds, 5.9% hits. AID 641;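 active = luminescence count or its row- and column-corrected plate score outside the 99.7% band of the plate's sample wells, on either side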
# Target sequence (P21728 whole entry, looked up): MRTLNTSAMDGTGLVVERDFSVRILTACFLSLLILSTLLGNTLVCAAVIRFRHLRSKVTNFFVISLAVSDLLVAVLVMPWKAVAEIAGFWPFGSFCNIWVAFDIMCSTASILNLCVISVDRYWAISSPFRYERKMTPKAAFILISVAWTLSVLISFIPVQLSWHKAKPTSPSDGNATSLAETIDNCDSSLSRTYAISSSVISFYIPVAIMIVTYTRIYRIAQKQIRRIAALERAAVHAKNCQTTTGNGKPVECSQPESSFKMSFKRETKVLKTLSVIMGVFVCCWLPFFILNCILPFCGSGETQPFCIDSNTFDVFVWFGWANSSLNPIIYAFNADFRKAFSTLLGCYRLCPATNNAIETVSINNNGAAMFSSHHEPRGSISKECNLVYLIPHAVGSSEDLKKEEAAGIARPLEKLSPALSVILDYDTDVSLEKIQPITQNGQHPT
# The depositor's hits bear a star; x = no result given. Cut-off read from the data, not from the text of the source, unless noted: active = inhibition above about 30%; inactive = the rest.
SMILES,DAT uptake mod,PostGolgi yeast,PostGolgi ctrl,Ecoli tolC,Ecoli WT expand,D1 mod
COc1cc(Cl)c(C)cc1NC(=O)COc1cc(C)nc(C(C)C)n1,-0.14,9,-1,6,2,2
c1ccc(-c2ccc(-c3cn4c(n3)CCC4)cc2)cc1,-0.29,0,33*,x,-2,x
Cc1ccc2cc(CCNC(=O)CC(C)C)c(=O)[nH]c2c1,0.031,3,-3,-14,0,x
CNC(CC(C)C)C(=O)NC1C(=O)NC(CC(N)=O)C(=O)NC2C(=O)NC3C(=O)NC(C(=O)NC(C(=O)O)c4cc(O)cc(O)c4-c4cc3ccc4O)C(O)c3ccc(c(Cl)c3)Oc3cc2cc(c3OC2OC(CO)C(O)C(O)C2OC2CC(C)(N)C(O)C(C)O2)Oc2ccc(cc2Cl)C1O (configuration not stated),1.6,x,x,x,x,x
Clc1ccc(CN2C3=NCCCN3c3ccccc32)cc1,x,1,0,-4,8,-0.39
c1ccc(-c2noc(-c3ccc4ccccc4c3)n2)cc1,0.12,-3,5,-7,-16,-7*
CCOC(=O)C1CCCN(c2c(NCCCN(CC)c3ccccc3)c(=O)c2=O)C1 (configuration not stated),0.031,2,35*,3,5,0.7
COC(=O)C1=C(N)Oc2cc(C)n(C)c(=O)c2C1c1ccc(Cl)c(Cl)c1 (configuration not stated),-0.59,2,46*,-12,-2,-0.81
COc1ccc(S(=O)(=O)Cc2ccc(C(=O)N3CCN(c4cc(Cl)ccc4C)CC3)o2)cc1,0.61,-8,32*,35,-18,-1.8
Cc1ccc(NC(=O)c2ccc(NS(=O)(=O)c3c(C)noc3C)cc2)cc1C,-0.6,2,1,76*,7,-2.2
CCN(CC)S(=O)(=O)c1cccc(-c2nnc(SCCOc3ccc(Cl)cc3)o2)c1,-0.76,-5,1,13,-6,-1.8
O=C(CN1CCC(n2nnc3cc(F)ccc32)CC1)Nc1ccccc1N1CCOCC1,1.7,10,11,31,2,-3.1*
N#CC1=C(N)C(C#N)(C#N)C2(C(=O)Nc3ccccc32)C2CCCC=C12 (configuration not stated),0.67,-3,-2,6,12,-6.2*
O=C(Nc1nc(N2C(=O)c3ccccc3C2=O)n(-c2ccccc2)n1)c1ccc(Cl)cc1,-0.85,2,35*,x,-5,x
COc1cccc2c(=O)c3c(cnn3C)n(C)c12,x,42*,-6,34,12,0.39
COc1cc(Nc2nnc(C)s2)c(Cl)cc1Cl,0.16,-3,9,x,4,x
O=c1ccc(NS(=O)(=O)c2ccccc2)cn1Cc1ccc(Cl)c(Cl)c1,-0.051,4,18,x,4,x
O=C(c1ccco1)N(CC1CCCO1)c1nc(-c2ccccc2)cs1 (configuration not stated),-0.051,0,21,44,-11,-1
COc1ccccc1-c1nnc2sc(COc3ccc(Cl)cc3Cl)nn12,-0.07,12,41*,17,1,0.19
CC(C)(C)C1CCC2(CC1)C(C#N)=C(SCC(=O)NC1CCCCC1)NC(=O)C2C#N (configuration not stated),-0.011,2,24,75*,2,-1.2
CSCCC1(C(=O)O)NC(c2ccccc2O)C2C(=O)N(C(C)C)C(=O)C21 (configuration not stated),-2.6*,25,11,-27,0,x
Cn1c(SCC(=O)NCc2ccc3c(c2)OCO3)nc2scc(-c3cccs3)c2c1=O,0.82,2,16,6,-10,-0.76
CC(C)c1ccccc1OCCNS(C)(=O)=O,0.17,-23,12,-3,4,-0.33
Cc1ccc(-c2nc3c(=O)n(C)c4ccccc4c3o2)cc1,-0.38,11,77*,13,-4,x
CC1CC(C)CN(c2ncc3c(n2)CC(c2ccccc2)CC3=O)C1 (configuration not stated),2.5,5,50*,35,-11,-2.1
SMILES,DAT uptake mod,PostGolgi yeast,PostGolgi ctrl,Ecoli tolC,Ecoli WT expand,D1 mod
COC(=O)c1cc(COc2ccc3c(c2)oc(=O)c2ccccc23)c(C)o1,0.022,-1,4,x,-4,x
CC1CCc2nn(CC(=O)NCCC3=CCCCC3)cc2C1 (configuration not stated),7.5*,-5,37*,8,8,0.69
C=C(C)Cc1c(C)nc(-c2ccccc2)[nH]c1=O,-0.6,3,4,-4,0,x
O=C(Cc1ccccc1[N+](=O)[O-])NCCSCc1c(F)cccc1Cl,0.33,-4,11,x,-7,x
O=C(NCC1CC1)[C@]1(C(F)(F)F)C[C@H](CCC2CCCCC2)CCCO1,0.1,x,x,x,x,x
CCOCC(=O)Nc1cc(-c2cn3cccnc3n2)ccc1C,1,-21,36*,-19,8,-0.87
Cn1nc(C(=O)Nc2c(-c3ccccc3)nc3sccn23)c2ccccc2c1=O,-0.17,-24,-1,-2,-6,0.42
COc1ccc(C(=O)Nc2c(N)nc(SCC(=O)N3CCCCCC3)[nH]c2=O)cc1OC,-1.6,-9,10,-8,3,0.054
CCCN(c1nc(C)cc(OC)n1)S(=O)(=O)c1ccccc1,-0.57,-5,24,17,1,-0.58
Cc1ccc(NC(=O)NC(=O)CN2C(=O)NC3(CCc4ccccc43)C2=O)c(C)c1 (configuration not stated),2.5*,-3,3,31,-1,x
CCOC(=O)/C(C#N)=C1/C=Nc2ccccc2N1,-0.39,-3,41*,2,3,1.7
Cc1nnc2sc(-c3cc4ccccc4o3)nn12,x,x,x,-15,x,1.5
O=C1CCc2cc(S(=O)(=O)N3CCCC3C(=O)NC3CCCCCCC3)ccc2N1 (configuration not stated),0.75,-6,-2,x,4,x
Cc1c(C(=O)N2CCCCC2)sc(NC(=O)C23CC4CC(CC(C4)C2)C3)c1C#N,-0.59,x,x,x,x,x
CCOc1ccc(S(=O)(=O)Nc2ccc(F)cc2)c(C)c1C,-1.8,-14,55*,x,-6,x
CC1CCCC(NS(=O)(=O)c2ccc3c(c2)OCCO3)C1C (configuration not stated),-0.63,-7,55*,45,8,0.53
CCCCn1c(SCC(N)=O)nc2ccc(N3CCOCC3)cc2c1=O,0.42,-9,35*,x,2,x
CN1CCN(CC(O)COc2ccc(OCC(O)CN3CCN(C)CC3)cc2)CC1 (configuration not stated),0.03,x,x,-12,x,-1
O=C(Cn1c(S(=O)(=O)Cc2ccccc2)nc2ccccc21)N1CCCCC1,0.8,-18,35*,-5,-4,0.48
COc1ccc(NC(=O)CN2CCOCC2)cc1,-0.29,12,3,x,3,x
CN(C)/C=N/c1c(C#N)cnn1-c1ncnc2sc(-c3ccccc3)cc12,3.2*,-2,21,8,-3,1
CCCCCSc1nc2c(c(=O)[nH]c(=O)n2C)n1C,-0.33,8,-1,11,-1,2.5
Cc1cc(C)c(S(=O)(=O)NCCn2c(C)cc3ccccc32)c(C)c1,0.13,-3,44*,x,-9,x
CCOc1c2c(nc3ccc(Cl)cc13)CCC2,-0.32,0,36*,15,-6,-0.067
N#C/C(=C/c1ccc(Sc2nc3ccccc3[nH]2)o1)c1cccc(Br)c1,0.89,0,32*,x,-11,x
CCOC(=O)c1c(C)c(C(=O)NCc2ccccn2)c(C)n1CC,0.22,-1,19,-2,-2,x
